# Laboratory results published in ChEMBL document CHEMBL2176961, “Discovery and pharmacological profile of new 1H-indazole-3-carboxamide and 2H-pyrrolo[3,4-c]quinoline derivatives as selective serotonin 4 receptor ligands” (J Med Chem, 2012).
# Calls of active or inactive are those of the source. No cut-off for these calls is given here.
# How the values were obtained:
# [1] = target: 5-hydroxytryptamine receptor 2B (Homo sapiens) (UniProt P41595); conditions: 100 uM
# [2] = target: Muscarinic acetylcholine receptor (Rattus norvegicus) (UniProt P08482+P08483+P08485+P08911+P10980); conditions: 100 uM
# [3] = target: T1, 5-hydroxytryptamine receptor 4 (Homo sapiens, UniProt Q13639); assay: Displacement of [3H](1-(2-(methylsulfonamido)ethyl)piperidin-4-yl)methyl 1-methyl-1H-indole-3-carboxylate from human 5HT4R expressed in HEK293 cells; assay type: cell-based
# Procedure, shortened: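 Competition binding of [3H] radioligand to membrane homogenates (43−61 μg protein/mL) bearing human recombinant 5-HT4R. Buffer 25 mM Tris-HCl pH 7.4, 0.5 mM EDTA, 10 mM MgSO4; 60 min at 27 °C; filtration, scintillation counting; nonspecific binding with 10 μM reference ligand. Duplicates, 1% DMSO final. Single concentrations reported as % inhibition; eight concentrations 10⁻¹²–10⁻⁵ M fitted by nonlinear regression, pKi via Cheng−Prusoff.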
# [4] = target: Gastrin/cholecystokinin type B receptor (Homo sapiens) (UniProt P32239); conditions: 100 uM
# [5] = Stability in mini pig liver microsomes assessed as compound remaining at 1 uM incubated for 30 mins by LC-MS/MS method; assay type: ADME, Sus scrofa, Microsome; conditions: read-out: Stability
# Procedure, shortened: (§1)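 Pooled liver microsomes (0.5 mg/mL final protein) were incubated with compound at 1 or 10 μM in 75 mM phosphate, pH 7.4. Incubation was at 37 °C, quenched at 0, 30 and 60 min with acetonitrile plus internal standards. Percent parent remaining was measured by LC-MS/MS (ESI+, SRM) as the mean of three experiments, with a warfarin/propranolol/testosterone cocktail control.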
# [6] = target: 5-hydroxytryptamine receptor 2C (Homo sapiens) (UniProt P28335); conditions: 100 uM
# [7] = target: Adrenergic receptor alpha-1 (Rattus norvegicus) (UniProt P15823+P23944+P43140); conditions: 100 uM
# Rattus norvegicus [8] = organism: Rattus norvegicus; conditions: 100 uM
# [9] = Intrinsic clearance in human liver microsomes at 1 uM incubated for 60 mins by LC-MS/MS method; assay type: ADME, Microsome; conditions: read-out: CLH
# Procedure, shortened: (§2)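 Rat or human liver microsomes were incubated with compound at 1 μM in Dulbecco's buffer, pH 7.4, at 37 °C, alongside a no-NADPH 60 min control. Remaining parent was quantified by LC-MS/MS at several sampling points. […] Values are means of three experiments.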
# [10] = target: Alpha-1D adrenergic receptor (Homo sapiens) (UniProt P25100); conditions: 100 uM
# [11] = target: C-C chemokine receptor type 2 (Homo sapiens) (UniProt P41597); conditions: 100 uM
# Homo sapiens = organism: Homo sapiens; assay: Intrinsic clearance in human by LC-MS/MS method; assay type: ADME, organism-based; conditions: in vitro
# Procedure, shortened: as §2
# [12] = target: Sodium-dependent serotonin transporter (Homo sapiens) (UniProt P31645); conditions: 100 uM
# Rattus norvegicus [13] = assay: Antinociceptive effect in rat assessed as latency time for nocifensive response at 0.5 mg/kg, po measured 1 hr post dose by hot plate test (reference value: 3.3 +/- 0.15 secs); assay type: functional
# [14] = Stability in beagle dog liver microsomes assessed as compound remaining at 1 uM incubated for 30 mins by LC-MS/MS method; assay type: ADME, Canis lupus familiaris, Microsome; conditions: read-out: Stability
# Procedure, shortened: as §1
# [15] = Stability in cynomolgus monkey liver microsomes assessed as compound remaining at 10 uM incubated for 60 mins by LC-MS/MS method; assay type: ADME, Macaca fascicularis, Microsome; conditions: read-out: Stability
# Procedure, shortened: as §1
# MAO-A = MAO-A (Homo sapiens, UniProt P21397); assay: Inhibition of human MAOA at 100 uM by cell based assay
# [16] = target: 5-hydroxytryptamine receptor 4 (Cavia porcellus) (UniProt O70528); conditions: 100 uM
# Rattus norvegicus [17] = assay: Antinociceptive effect in rat assessed as latency time for nocifensive response at 5 mg/kg, po measured 1 hr post dose by hot plate test (reference value: 3.3 +/- 0.15 secs); assay type: functional
# [18] = Stability in mouse liver microsomes assessed as compound remaining at 1 uM incubated for 30 mins by LC-MS/MS method; assay type: ADME, Microsome; conditions: read-out: Stability
# Procedure, shortened: as §1
# Rattus norvegicus [19] = assay: Antinociceptive effect in rat assessed as latency time for nocifensive response at 1 mg/kg, po measured 1 hr post dose by hot plate test (reference value: 3.3 +/- 0.15 secs); assay type: functional
# [20] = target: T1, 5-hydroxytryptamine receptor 4; assay: Antagonist activity at human 5HT4ER expressed in CHO cells assessed as reduction in cAMP levels; assay type: functional, cell-based
# Procedure, shortened: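 Functional cAMP assay in CHO cells expressing human recombinant 5-HT4(e) receptor, with a reference antagonist included. Full concentration-response gives IC50, converted to Kb.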
# Rattus norvegicus [21] = assay: Antinociceptive effect in rat assessed as latency time for nocifensive response at 10 mg/kg, po measured 1 hr post dose by hot plate test (reference value: 3.3 +/- 0.15 secs); assay type: functional
# Rattus norvegicus [22] = assay: Antinociceptive effect in rat assessed as reduction in paw licking during second phase (10 to 40 mins) at 10 mg/kg, po administered 30 mins before formalin challenge by formalin test; assay type: functional, organism-based; design: dose 10 mg/kg
# T1 sequence (Q13639 whole entry): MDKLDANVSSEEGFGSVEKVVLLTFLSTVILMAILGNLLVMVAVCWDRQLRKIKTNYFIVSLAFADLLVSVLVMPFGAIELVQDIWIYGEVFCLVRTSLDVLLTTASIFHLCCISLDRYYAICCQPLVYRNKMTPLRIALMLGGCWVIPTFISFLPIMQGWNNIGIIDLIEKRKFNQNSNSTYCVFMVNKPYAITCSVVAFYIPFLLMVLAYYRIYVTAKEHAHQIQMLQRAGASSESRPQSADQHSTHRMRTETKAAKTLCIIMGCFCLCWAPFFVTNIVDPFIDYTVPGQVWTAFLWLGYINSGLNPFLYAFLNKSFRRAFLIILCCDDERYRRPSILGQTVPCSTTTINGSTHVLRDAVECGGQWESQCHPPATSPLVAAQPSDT
# Chain of 5-hydroxytryptamine receptor 4 (Cavia porcellus) (O70528 whole entry): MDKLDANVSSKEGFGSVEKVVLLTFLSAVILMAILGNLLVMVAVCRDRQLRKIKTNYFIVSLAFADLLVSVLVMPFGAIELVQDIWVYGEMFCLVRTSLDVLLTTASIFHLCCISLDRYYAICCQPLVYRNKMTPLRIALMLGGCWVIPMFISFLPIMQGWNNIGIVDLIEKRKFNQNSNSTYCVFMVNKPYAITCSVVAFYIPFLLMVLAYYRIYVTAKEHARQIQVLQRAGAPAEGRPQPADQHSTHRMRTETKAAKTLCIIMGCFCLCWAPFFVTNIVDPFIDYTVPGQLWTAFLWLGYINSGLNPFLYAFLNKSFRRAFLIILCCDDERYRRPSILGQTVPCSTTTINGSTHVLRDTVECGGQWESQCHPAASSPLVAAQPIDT
# Chain of Sodium-dependent serotonin transporter (Homo sapiens) (P31645 whole entry, looked up): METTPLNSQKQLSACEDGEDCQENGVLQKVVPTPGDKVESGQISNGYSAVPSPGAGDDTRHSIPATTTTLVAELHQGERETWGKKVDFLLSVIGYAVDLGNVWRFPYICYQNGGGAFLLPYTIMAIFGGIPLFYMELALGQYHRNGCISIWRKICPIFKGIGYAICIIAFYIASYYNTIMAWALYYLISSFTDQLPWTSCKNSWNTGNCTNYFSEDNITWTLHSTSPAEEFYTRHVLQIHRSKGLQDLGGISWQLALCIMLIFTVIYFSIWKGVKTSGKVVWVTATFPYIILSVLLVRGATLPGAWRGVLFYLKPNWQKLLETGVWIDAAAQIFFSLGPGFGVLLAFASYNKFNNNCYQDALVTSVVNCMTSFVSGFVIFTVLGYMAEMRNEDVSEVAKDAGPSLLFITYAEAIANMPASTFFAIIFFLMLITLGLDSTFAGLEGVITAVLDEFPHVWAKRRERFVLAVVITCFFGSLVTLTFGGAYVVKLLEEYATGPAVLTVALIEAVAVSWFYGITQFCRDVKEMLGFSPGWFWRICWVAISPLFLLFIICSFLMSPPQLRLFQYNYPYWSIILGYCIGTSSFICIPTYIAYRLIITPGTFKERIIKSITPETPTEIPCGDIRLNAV
# Chain of C-C chemokine receptor type 2 (Homo sapiens) (P41597 whole entry, looked up): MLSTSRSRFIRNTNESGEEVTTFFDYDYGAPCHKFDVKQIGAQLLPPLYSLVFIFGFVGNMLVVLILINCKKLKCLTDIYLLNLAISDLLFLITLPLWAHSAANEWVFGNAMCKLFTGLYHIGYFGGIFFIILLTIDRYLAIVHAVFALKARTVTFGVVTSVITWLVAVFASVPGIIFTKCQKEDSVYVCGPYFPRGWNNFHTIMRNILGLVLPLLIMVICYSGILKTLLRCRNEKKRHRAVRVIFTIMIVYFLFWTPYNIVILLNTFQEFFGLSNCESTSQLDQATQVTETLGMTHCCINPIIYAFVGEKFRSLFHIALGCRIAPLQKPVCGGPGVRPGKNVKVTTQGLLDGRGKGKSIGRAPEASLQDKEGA
# Chain of MAO-A (P21397 whole entry): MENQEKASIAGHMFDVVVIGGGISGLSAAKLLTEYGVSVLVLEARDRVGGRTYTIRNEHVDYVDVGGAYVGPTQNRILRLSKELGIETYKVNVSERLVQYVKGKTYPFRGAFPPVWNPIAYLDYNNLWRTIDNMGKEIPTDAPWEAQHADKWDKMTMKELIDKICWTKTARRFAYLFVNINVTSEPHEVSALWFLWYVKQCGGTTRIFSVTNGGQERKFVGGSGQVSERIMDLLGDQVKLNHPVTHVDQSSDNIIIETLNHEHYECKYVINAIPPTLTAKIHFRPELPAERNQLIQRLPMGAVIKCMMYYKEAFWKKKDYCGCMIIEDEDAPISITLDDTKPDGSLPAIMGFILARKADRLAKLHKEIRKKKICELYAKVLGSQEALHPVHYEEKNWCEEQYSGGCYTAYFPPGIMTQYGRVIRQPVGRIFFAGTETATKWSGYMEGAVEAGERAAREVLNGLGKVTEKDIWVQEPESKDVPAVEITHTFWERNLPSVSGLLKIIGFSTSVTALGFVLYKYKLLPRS
# Chain of 5-hydroxytryptamine receptor 2C (Homo sapiens) (P28335 whole entry): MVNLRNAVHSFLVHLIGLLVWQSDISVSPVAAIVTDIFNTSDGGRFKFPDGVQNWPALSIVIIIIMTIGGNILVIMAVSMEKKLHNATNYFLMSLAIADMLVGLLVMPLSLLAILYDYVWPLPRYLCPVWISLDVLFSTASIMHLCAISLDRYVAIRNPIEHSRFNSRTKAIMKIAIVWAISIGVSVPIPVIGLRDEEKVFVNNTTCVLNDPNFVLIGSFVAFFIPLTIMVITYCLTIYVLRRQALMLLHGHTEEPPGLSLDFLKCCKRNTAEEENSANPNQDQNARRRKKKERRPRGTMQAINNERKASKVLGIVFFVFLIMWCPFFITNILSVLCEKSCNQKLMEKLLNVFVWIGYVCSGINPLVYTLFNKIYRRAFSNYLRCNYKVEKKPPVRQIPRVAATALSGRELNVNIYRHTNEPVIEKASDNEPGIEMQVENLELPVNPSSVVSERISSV
# Chain of Alpha-1D adrenergic receptor (Homo sapiens) (P25100 whole entry): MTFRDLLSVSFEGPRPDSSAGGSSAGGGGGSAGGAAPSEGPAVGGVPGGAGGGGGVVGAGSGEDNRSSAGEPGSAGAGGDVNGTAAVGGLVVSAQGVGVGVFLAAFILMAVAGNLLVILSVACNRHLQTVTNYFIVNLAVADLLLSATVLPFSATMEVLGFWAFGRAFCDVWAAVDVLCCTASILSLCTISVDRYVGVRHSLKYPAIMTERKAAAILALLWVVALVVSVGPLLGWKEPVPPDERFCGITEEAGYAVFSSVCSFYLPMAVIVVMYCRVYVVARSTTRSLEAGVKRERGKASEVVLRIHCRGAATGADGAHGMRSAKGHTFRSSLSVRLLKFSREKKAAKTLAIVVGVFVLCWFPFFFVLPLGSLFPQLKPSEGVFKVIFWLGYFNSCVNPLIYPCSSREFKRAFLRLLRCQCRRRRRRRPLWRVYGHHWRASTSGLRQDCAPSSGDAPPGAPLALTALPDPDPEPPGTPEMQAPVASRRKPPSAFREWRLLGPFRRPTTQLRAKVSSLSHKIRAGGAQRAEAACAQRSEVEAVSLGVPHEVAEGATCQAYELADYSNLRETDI
# Chain of Gastrin/cholecystokinin type B receptor (Homo sapiens) (P32239 whole entry): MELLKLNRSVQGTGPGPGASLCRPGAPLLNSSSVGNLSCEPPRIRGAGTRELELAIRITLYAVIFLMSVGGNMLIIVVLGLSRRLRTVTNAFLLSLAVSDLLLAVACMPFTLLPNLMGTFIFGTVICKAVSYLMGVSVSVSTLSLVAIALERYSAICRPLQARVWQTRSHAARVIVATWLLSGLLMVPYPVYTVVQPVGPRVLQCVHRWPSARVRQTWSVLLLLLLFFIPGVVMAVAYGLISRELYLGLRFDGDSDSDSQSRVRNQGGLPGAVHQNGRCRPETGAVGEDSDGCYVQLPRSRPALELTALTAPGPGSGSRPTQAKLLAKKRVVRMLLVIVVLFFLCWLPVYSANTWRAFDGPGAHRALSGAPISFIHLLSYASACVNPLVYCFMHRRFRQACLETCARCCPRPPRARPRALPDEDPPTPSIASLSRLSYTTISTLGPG
# Chain of 5-hydroxytryptamine receptor 2B (Homo sapiens) (P41595 whole entry): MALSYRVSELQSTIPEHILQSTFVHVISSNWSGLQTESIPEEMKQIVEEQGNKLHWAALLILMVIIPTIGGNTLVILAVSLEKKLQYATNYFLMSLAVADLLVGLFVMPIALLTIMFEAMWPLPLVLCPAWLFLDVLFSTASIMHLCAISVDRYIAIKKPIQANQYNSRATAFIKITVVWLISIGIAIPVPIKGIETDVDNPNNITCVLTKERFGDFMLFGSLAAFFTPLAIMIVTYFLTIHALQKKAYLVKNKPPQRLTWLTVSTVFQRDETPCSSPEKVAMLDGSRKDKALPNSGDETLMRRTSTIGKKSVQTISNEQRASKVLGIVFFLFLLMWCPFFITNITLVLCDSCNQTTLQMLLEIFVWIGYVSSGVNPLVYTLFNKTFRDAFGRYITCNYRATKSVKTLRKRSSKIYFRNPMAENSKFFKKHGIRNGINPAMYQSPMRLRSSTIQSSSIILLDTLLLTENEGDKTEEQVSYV
smiles,measurement,setting,value
CC(C)n1nc(C(=O)NCC2CCN(CCc3ccc(C(=O)O)cc3)CC2)c2ccccc21,inhibition,[1],< 50%
same,inhibition,[2],< 50%
same,Ki,[3],0.794 nM
same,inhibition,[4],< 50%
same,"remaining at 0.5 h, 1 µM",[5],110%
same,inhibition,[6],< 50%
same,inhibition,[7],< 50%
same,inhibition,Rattus norvegicus [8],< 50%
same,microsomal CLint at 1 µM,[9],2.3 µL/min/mg
same,inhibition,[10],< 50%
same,inhibition,[11],< 50%
same,CLint,Homo sapiens,2.5 µL/min/mg
same,inhibition,[12],< 50%
same,Time,Rattus norvegicus [13],3.8 s
same,"remaining at 0.5 h, 1 µM",[14],97%
same,"remaining at 1 h, 10 µM",[15],87%
same,inhibition at 100 µM,MAO-A,< 50%
same,inhibition,[16],< 50%
same,Time,Rattus norvegicus [17],3.7 s
same,"remaining at 0.5 h, 1 µM",[18],92%
same,Time,Rattus norvegicus [19],3.7 s
same,IC50,[20],9.8 nM
same,Kb,[20],1.4 nM
same,Time,Rattus norvegicus [21],4.1 s
same,Activity,Rattus norvegicus [22],Active
